In PMC11588046 (Proceedings of the National Academy of Sciences of the …, 2024):
Numbering of substitutions follows the chain as printed. Values after ≈ are worked out from the molar mass of the structure shown. Like-named read-outs stand apart in the source and are kept apart here.

Tests used:
Dynamic solubility assay = format: physicochemical
WT ALK2 = molecular target: T1, WT ALK2 (Homo sapiens, UniProt Q04771); format: cell-based; conditions: read-out: ALK2 IC50; NanoBRET, HEK293 cells
T1 sequence (Q04771 21-509): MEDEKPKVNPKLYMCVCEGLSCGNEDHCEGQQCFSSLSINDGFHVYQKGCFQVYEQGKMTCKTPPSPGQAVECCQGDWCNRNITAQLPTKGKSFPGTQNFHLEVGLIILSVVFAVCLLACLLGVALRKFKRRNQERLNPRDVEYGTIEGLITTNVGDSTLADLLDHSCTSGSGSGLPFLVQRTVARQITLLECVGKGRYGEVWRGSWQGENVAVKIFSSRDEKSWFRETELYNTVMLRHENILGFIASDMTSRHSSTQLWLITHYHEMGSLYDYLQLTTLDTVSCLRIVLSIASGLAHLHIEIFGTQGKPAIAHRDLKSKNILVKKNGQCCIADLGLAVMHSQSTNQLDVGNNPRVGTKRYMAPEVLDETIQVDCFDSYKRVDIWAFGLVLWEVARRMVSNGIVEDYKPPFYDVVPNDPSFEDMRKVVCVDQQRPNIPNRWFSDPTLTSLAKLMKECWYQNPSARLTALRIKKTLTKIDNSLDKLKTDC

mutant ALK2 (R206H) = molecular target: T2, mutant ALK2 (R206H) (Homo sapiens, UniProt Q04771, R206H); format: cell-based; conditions: read-out: ALK2 (R206H) IC50; NanoBRET, HEK293 cells
T2 sequence (Q04771 21-509 R206H): T1 sequence (Q04771 21-509) with R186H

[1] = Metabolic stability in mouse liver microsomes; format: in vitro ADME
WT ALK1 = WT ALK1 (Homo sapiens, UniProt P37023); test: NanoBRET TE intracellular kinase assay; format: cell-based; conditions: read-out: ALK1 IC50, HEK293 cells
[2] = Metabolic stability in human liver microsomes; format: in vitro ADME
WT fibroblasts (GM01652) = test: pSMAD1/5 Western blot in primary WT fibroblasts; format: cell-based, human; conditions: 5 ng/mL BMP2, inhibitor 1, 5 or 25 µM (LDN 1 µM)
[3] = test system: FOP fibroblasts (GM00513); test: pSMAD Western blot in primary FOP fibroblasts; format: cell-based, human; conditions: FOP cells; for BMP2-induced pSMAD1/5 activation: 5 ng/mL BMP2, inhibitor 1, 5 or 25 µM (LDN 1 µM); for activin A-induced phosphorylation of SMAD1/5: 200 ng/mL activin A, inhibitor 1, 5 or 25 µM (LDN 1 µM)
Outline: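 Primary fibroblasts from a patient with FOP (GM00513) were pretreated for 30 min with test compound (1, 5 or 25 µM) or a reference inhibitor (1 µM). Cells then received vehicle (DMSO), 200 ng/mL activin A or 5 ng/mL BMP2 for 45 min, with inhibitor present. Lysates were Western blotted for pSMAD1/5, total SMAD1, total SMAD5 and GAPDH (loading control). For activin A, pSMAD2/3 was also blotted.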

293 T-BRE-Luc cells = test: BMP-induced luciferase activity in 293 T-BRE-Luc reporter cells; format: cell-based
Outline: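 293T cells stably carrying a BMP-responsive element–luciferase reporter, about 20,000 per well, attached overnight. Pretreated 30 min with DMSO vehicle or test compound (0.04, 0.2, 1, 5, 25 μM) in phenol-red-free DMEM with 2 mM glutamine and 2% heat-inactivated FBS. Then stimulated 6 h with BMP2 (5 ng/mL), BMP6 (500 ng/mL) or BMP7 (500 ng/mL). BrightGLO luminescence normalized to ligand-only samples; dose-response curves fitted.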

Chain of WT ALK1 (P37023 22-503): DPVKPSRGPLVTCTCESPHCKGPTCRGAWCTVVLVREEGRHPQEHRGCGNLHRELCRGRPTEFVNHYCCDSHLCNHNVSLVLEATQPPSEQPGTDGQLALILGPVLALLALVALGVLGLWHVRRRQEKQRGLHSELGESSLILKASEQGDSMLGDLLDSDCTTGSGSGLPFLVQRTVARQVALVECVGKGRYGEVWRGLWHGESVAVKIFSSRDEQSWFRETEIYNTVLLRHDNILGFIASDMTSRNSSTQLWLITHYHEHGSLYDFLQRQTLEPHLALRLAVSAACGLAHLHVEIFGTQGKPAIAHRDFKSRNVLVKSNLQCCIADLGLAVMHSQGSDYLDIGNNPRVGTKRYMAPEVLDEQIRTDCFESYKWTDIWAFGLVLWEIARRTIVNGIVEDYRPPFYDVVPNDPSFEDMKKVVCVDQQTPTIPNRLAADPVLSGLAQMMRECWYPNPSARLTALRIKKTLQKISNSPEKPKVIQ

| Solubility (Dynamic solubility assay) [µM] | IC50 (WT ALK2) [nM] | IC50 (mutant ALK2 (R206H)) [nM] | MLM t1/2 ([1]; U, extremely unstable) [min] | IC50 (WT ALK1) [nM] | HLM t1/2 ([2]; U, extremely unstable) [min] | MLM t1/2 [1] [min] | HLM t1/2 [2] [min] | Structure (SMILES) | BMP2-induced pSMAD1/5 activation (WT fibroblasts (GM01652)) | BMP2-induced pSMAD1/5 activation [3] | activin A-induced phosphorylation of SMAD1/5 [3] | IC50 (293 T-BRE-Luc cells; read-out: IC50 of BMP2-induced luciferase activity, 5 ng/mL BMP2, 6 h) [nM] | IC50 (293 T-BRE-Luc cells; read-out: IC50 of BMP6-induced luciferase activity, 500 ng/mL BMP6, 6 h) [nM] | IC50 (293 T-BRE-Luc cells; read-out: IC50 of BMP7-induced luciferase activity, 500 ng/mL BMP7, 6 h) [nM] |
| --- | --- | --- | --- | --- | --- | --- | --- | --- | --- | --- | --- | --- | --- | --- |
| 44.8 (≈ 28.6 µg/mL) | 1240 | 2400 | 3.7 | > 30000 | 6.0 | – | – | CNC(=O)[C@H]1C[C@H](n2c(-c3ccc(OC)c(OC)c3)nc3ccc(C(=O)NCCCN4CCN(c5cccc(C)c5C)CC4)cc32)C1 [CDD-2421] | – | – | – | – | – | – |
| 121.8 (≈ 72.9 µg/mL) | 5300 | 9250 | 7.1 | > 30000 | 24.4 | – | – | CNC(=O)[C@H]1C[C@H](n2c(-c3cc(F)cc(OC)c3)nc3ccc(C(=O)NCCCN4CCN(c5ccccc5)CC4)cc32)C1 [CDD-2340] | potently reduced BMP2-induced pSMAD1/5 activation in the WT fibroblasts at 5 and 25 µM | only the highest concentration (25 µM) was sufficient to significantly reduce pSMAD1/5 activation | significantly inhibit the activin A-induced phosphorylation of SMAD1/5 starting at the 1 µM concentration | – | – | – |
| 63.5 (≈ 37.1 µg/mL) | 570 | 1230 | 6.3 | > 30000 | 7.8 | – | – | COc1cc(-c2nc3ccc(C(=O)NCCCN4CCN(c5ccccc5)CC4)cc3n2C2CCC2)cc(OC)c1OC [CDD-2315] | significantly reduced pSMAD1/5 at all the concentrations tested | – | significantly inhibit the activin A-induced phosphorylation of SMAD1/5 starting at the 1 µM concentration | 1490 | 1460 | 980 |
| 141.5 (≈ 82.7 µg/mL) | 390 | 460 | 2.9 | 8550 | 17.0 | – | – | COc1cc(-c2nc3ccc(C(=O)NCC4(O)CCN(Cc5ccccc5)CC4)cc3n2C2CCC2)cc(OC)c1OC [CDD-2795] | – | – | – | – | – | – |
| – | – | – | – | – | – | – | – | c1ccc2c(-c3cnn4cc(-c5ccc(N6CCNCC6)cc5)cnc34)ccnc2c1 [LDN-193189, reference compound] | effectively suppressed pSMAD1/5 activation | effectively suppressed pSMAD1/5 activation | effectively suppressed pSMAD1/5 activation | – | – | – |
| 199.6 (≈ 105 µg/mL) | > 30000 | > 30000 | 807 | > 30000 | 769 | 804 | 768 | CNC(=O)[C@H]1C[C@H](n2c(-c3cc(OC)c(OC)c(OC)c3)nc3ccc(C(=O)NCCCN(C)C)cc32)C1 [CDD-2281] | – | – | – | – | – | – |
